Legend:
Plasmodium berghei [1] = experiment: Suppressive blood schizonticidal antimalarial activity evaluated in the trophozoite-induced Plasmodium berghei infection in mice (Mus musculus) at a dose 640 mg/kg given as number of toxic deaths; format: toxicity, organism-based; design: dose 640 mg/kg; details: in vivo
Outline: (§1)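 Rane Laboratory mouse test with blood-induced P. berghei infection, five mice per group. Toxic deaths are deaths occurring before the 6th day postinfection.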

Mus musculus [2] = experiment: Suppressive blood schizonticidal antimalarial activity evaluated in the trophozoite-induced Plasmodium berghei infection in mice (Mus musculus) at a dose 160 mg/kg given as no. of toxic deaths; format: functional; outline: as §1
Mus musculus [3] = experiment: Suppressive blood schizonticidal antimalarial activity evaluated in the trophozoite-induced Plasmodium berghei infection in mice (Mus musculus) at a dose 10 mg/kg; format: functional
Outline: (§2)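 Run at the Rane Laboratory in mice infected with blood-induced P. berghei, five animals per group. Activity is the increase in mean survival time over untreated infected controls. A compound counts as active when treated-group MST is more than twice the control MST. Cures are mice surviving at 60 days postinfection.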

Plasmodium berghei [4] = experiment: Blood schizonticidal activity in trophozoite-induced Plasmodium berghei infected mice (Mus musculus) at 40 mg/kg; numbers cured; format: functional
Outline: (§3)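 Run at the Rane Laboratory with blood-induced P. berghei infections in mice, five animals per group. A cure is a mouse surviving to 60 days postinfection. Deaths before day 6 are recorded separately as toxic deaths. Activity is scored from the increase in mean survival time over untreated controls, and counts as active when treated MST is more than twice control MST.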

Mus musculus [5] = experiment: Suppressive blood schizonticidal antimalarial activity evaluated in the trophozoite-induced Plasmodium berghei infection in mice (Mus musculus) at a dose 80 mg/kg given as no. of cures; format: functional; outline: as §3
Plasmodium cynomolgi [6] = experiment: Cures in Plasmodium cynomolgi infected Rhesus monkeys (Macaca mulatta) on 1 mg/kg/day after 7 days; cured 1 of 1; format: functional
Mus musculus [7] = experiment: Suppressive blood schizonticidal antimalarial activity evaluated in the trophozoite-induced Plasmodium berghei infection in mice (Mus musculus) at a dose 20 mg/kg given as no. of cures; format: functional; outline: as §3
Mus musculus [8] = experiment: Suppressive blood schizonticidal antimalarial activity evaluated in the trophozoite-induced Plasmodium berghei infection in mice (Mus musculus) at a dose 320 mg/kg given as no. of toxic deaths; format: functional; outline: as §1
Plasmodium cynomolgi [9] = experiment: Cures in Plasmodium cynomolgi infected Rhesus monkeys (Macaca mulatta) on 0.1 mg/kg/day after 7 days (x7); cured 0 of 2; format: functional
Mus musculus [10] = experiment: Suppressive blood schizonticidal antimalarial activity evaluated in the trophozoite-induced Plasmodium berghei infection in mice (Mus musculus) at a dose 320 mg/kg given as number of cures; format: functional; outline: as §3
Plasmodium cynomolgi [11] = experiment: Cures in Plasmodium cynomolgi infected Rhesus monkeys (Macaca mulatta) on 0.316 mg/kg/day after 7 days; cured 0 of 2; format: functional
Mus musculus [12] = experiment: Suppressive blood schizonticidal antimalarial activity evaluated in the trophozoite-induced Plasmodium berghei infection in mice (Mus musculus) at a dose 5 mg/kg; format: functional; design: unit not given beside the values; outline: as §2
Plasmodium cynomolgi [13] = experiment: Cures in Plasmodium cynomolgi infected Rhesus monkeys (Macaca mulatta) on 10.0 mg/kg/day after 7 days; format: functional, organism-based
Mus musculus [14] = experiment: Suppressive blood schizonticidal antimalarial activity evaluated in the trophozoite-induced Plasmodium berghei infection in mice (Mus musculus) at a dose 2.5 mg/kg; format: functional; outline: as §2
Mus musculus [15] = experiment: Suppressive blood schizonticidal antimalarial activity evaluated in the trophozoite-induced Plasmodium berghei infection in mice (Mus musculus) at a dose 10 mg/kg given as no. of cures; format: functional; outline: as §3
Mus musculus [16] = experiment: Suppressive blood schizonticidal antimalarial activity evaluated in the trophozoite-induced Plasmodium berghei infection in mice (Mus musculus) at a dose 160 mg/kg given as no. of cures; format: functional; outline: as §3
Mus musculus [17] = experiment: Suppressive blood schizonticidal antimalarial activity evaluated in the trophozoite-induced Plasmodium berghei infection in mice (Mus musculus) at a dose 640 mg/kg given as no. of cures; format: functional; outline: as §3
Mus musculus [18] = experiment: Suppressive blood schizonticidal antimalarial activity evaluated in the trophozoite-induced Plasmodium berghei infection in mice (Mus musculus) at a dose 40 mg/kg; format: functional; design: unit not given beside the values; outline: as §2
Plasmodium cynomolgi [19] = experiment: Cures in Plasmodium cynomolgi infected Rhesus monkeys (Macaca mulatta) on 0.316 mg/kg/day after 7 days; cures 2 of 2; format: functional
Plasmodium cynomolgi [20] = experiment: Cures in Plasmodium cynomolgi infected Rhesus monkeys (Macaca mulatta) on 1 mg/kg/day after 7 days; cured 2 of 2; format: functional
Mus musculus [21] = experiment: Suppressive blood schizonticidal antimalarial activity evaluated in the trophozoite-induced Plasmodium berghei infection in mice (Mus musculus) at a dose 320 mg/kg; format: functional; outline: as §2
Plasmodium cynomolgi [22] = experiment: Cures in Plasmodium cynomolgi infected Rhesus monkeys (Macaca mulatta) on 0.316 mg/kg/day after 7 days; cured 0 of 1; format: functional
Mus musculus [23] = experiment: Suppressive blood schizonticidal antimalarial activity evaluated in the trophozoite-induced Plasmodium berghei infection in mice (Mus musculus) at a dose 80 mg/kg given as no. of toxic deaths; format: functional; outline: as §1
Plasmodium cynomolgi [24] = experiment: Cures in Plasmodium cynomolgi infected Rhesus monkeys (Macaca mulatta) on 0.1 mg/kg/day after 7 days; cured 0 of 1; format: functional
Plasmodium cynomolgi [25] = experiment: Cures in Plasmodium cynomolgi infected Rhesus monkeys (Macaca mulatta) on 10.0 mg/kg/day after 7 days; cured 1 of 1; format: functional
Plasmodium berghei [26] = experiment: Blood schizonticidal antimalarial activity in the trophozoite-induced Plasmodium berghei infection in mice (Mus musculus) at 20 mg/kg; format: functional; design: unit not given beside the values; outline: as §2
Mus musculus [27] = experiment: Suppressive blood schizonticidal antimalarial activity evaluated in the trophozoite-induced Plasmodium berghei infection in mice (Mus musculus) at a dose 160 mg/kg; format: functional; outline: as §2
Mus musculus [28] = experiment: Suppressive blood schizonticidal antimalarial activity evaluated in the trophozoite-induced Plasmodium berghei infection in mice (Mus musculus) at a dose 80 mg/kg; format: functional; design: unit not given beside the values; outline: as §2
Plasmodium cynomolgi [29] = experiment: Cures in Plasmodium cynomolgi infected Rhesus monkeys (Macaca mulatta) on 1 mg/kg/day after 7 days; cured 0 of 1; format: functional
Mus musculus [30] = experiment: Suppressive blood schizonticidal antimalarial activity evaluated in the trophozoite-induced Plasmodium berghei infection in mice (Mus musculus) at a dose 5 mg/kg given as no. of cures; format: functional; outline: as §3

CCCCC(C)Oc1c(OC)cc(NC(C)CCCN)c2ncc(C)cc12 (centres undefined)
Toxic deaths (Plasmodium berghei [1]): 5
Toxic deaths (Mus musculus [2]): 5
Delta MST (Mus musculus [3]): 6.1
Cures (Plasmodium berghei [4]): 3
Cures (Mus musculus [5]): 1
Cures/no. of animals (Plasmodium cynomolgi [6]): 1
Cures (Mus musculus [7]): 2
Toxic deaths (Mus musculus [8]): 5

CCCCCCCCCOc1c(OC)cc(NC(C)CCCN)c2nccc(C)c12 (centres undefined)
Cures/no. of animals (Plasmodium cynomolgi [9]): 0
Cures (Mus musculus [10]): 4
Cures/no. of animals (Plasmodium cynomolgi [11]): 0
Delta MST (Mus musculus [12]): 9.7
Cures (Plasmodium berghei [4]): 5
Cures/no. of animals (Plasmodium cynomolgi [13]): Toxic
Delta MST (Mus musculus [14]): 7.9
Cures (Mus musculus [15]): 2
Cures (Mus musculus [5]): 5
Cures/no. of animals (Plasmodium cynomolgi [6]): 1
Cures (Mus musculus [16]): 4
Cures (Mus musculus [17]): 4
Cures (Mus musculus [7]): 3

CCOc1c(OC)cc(NC(C)CCCN)c2ncccc12 (centres undefined)
Toxic deaths (Plasmodium berghei [1]): 5
Toxic deaths (Mus musculus [2]): 3
Delta MST (Mus musculus [18]): 0.3

COc1cc(NC(C)CCCN)c2nccc(C)c2c1OC1CCCC1 (centres undefined)
Toxic deaths (Plasmodium berghei [1]): 5
Toxic deaths (Mus musculus [2]): 5
Cures/no. of animals (Plasmodium cynomolgi [9]): 0
Cures/no. of animals (Plasmodium cynomolgi [19]): 2
Delta MST (Mus musculus [3]): 6.9
Delta MST (Mus musculus [12]): 6.9
Cures (Plasmodium berghei [4]): 2
Cures/no. of animals (Plasmodium cynomolgi [13]): Toxic
Cures/no. of animals (Plasmodium cynomolgi [20]): 2
Delta MST (Mus musculus [14]): 6.1
Cures (Mus musculus [5]): 1
Cures (Mus musculus [7]): 1
Toxic deaths (Mus musculus [8]): 5

CCCCCCCCOc1c(OC)cc(NC(C)CCCN)c2nccc(C)c12 (centres undefined)
Delta MST (Mus musculus [21]): 0.4
Toxic deaths (Plasmodium berghei [1]): 2
Cures/no. of animals (Plasmodium cynomolgi [22]): 0
Delta MST (Mus musculus [12]): 12
Cures (Plasmodium berghei [4]): 5
Cures/no. of animals (Plasmodium cynomolgi [13]): Toxic
Delta MST (Mus musculus [14]): 7.8
Cures (Mus musculus [15]): 5
Cures (Mus musculus [5]): 5
Cures/no. of animals (Plasmodium cynomolgi [6]): 1
Cures (Mus musculus [16]): 2
Cures (Mus musculus [7]): 5

CCCCOc1c(OC)cc(NC(C)CCCN)c2nccc(C)c12 (centres undefined)
Toxic deaths (Plasmodium berghei [1]): 5
Toxic deaths (Mus musculus [23]): 4
Toxic deaths (Mus musculus [2]): 5
Cures/no. of animals (Plasmodium cynomolgi [9]): 0
Cures/no. of animals (Plasmodium cynomolgi [19]): 2
Delta MST (Mus musculus [3]): 11
Cures (Plasmodium berghei [4]): 3
Cures/no. of animals (Plasmodium cynomolgi [6]): 1
Cures (Mus musculus [7]): 5
Toxic deaths (Mus musculus [8]): 5

COc1cc(NC(C)CCCN)c2nccc(C)c2c1OCC1CCCCC1 (centres undefined)
Toxic deaths (Plasmodium berghei [1]): 5
Cures/no. of animals (Plasmodium cynomolgi [22]): 0
Cures/no. of animals (Plasmodium cynomolgi [24]): 0
Delta MST (Mus musculus [12]): 7.8
Cures (Plasmodium berghei [4]): 3
Cures/no. of animals (Plasmodium cynomolgi [20]): 2
Cures/no. of animals (Plasmodium cynomolgi [25]): 1
Delta MST (Mus musculus [14]): 9.2
Cures (Mus musculus [15]): 1
Cures (Mus musculus [5]): 1
Cures (Mus musculus [7]): 4
Toxic deaths (Mus musculus [8]): 4

COc1cc(NC(C)CCCN)c2ncccc2c1OCC(F)(F)F (centres undefined)
Cures/no. of animals (Plasmodium cynomolgi [22]): 0
Cures/no. of animals (Plasmodium cynomolgi [6]): 1

COc1cc(NC(C)CCCN)c2nccc(C)c2c1OCCCCCCOc1ccccc1 (centres undefined)
Toxic deaths (Plasmodium berghei [1]): 2
Cures/no. of animals (Plasmodium cynomolgi [24]): 0
Cures/no. of animals (Plasmodium cynomolgi [11]): 0
Delta MST (Mus musculus [12]): 7.3
Cures (Plasmodium berghei [4]): 5
Cures (Mus musculus [15]): 2
Cures (Mus musculus [5]): 4
Cures/no. of animals (Plasmodium cynomolgi [6]): 1
Cures (Mus musculus [16]): 2
Cures (Mus musculus [7]): 4
Toxic deaths (Mus musculus [8]): 2

COc1cc(NC(C)CCCN)c2nc(C)ccc2c1 (centres undefined)
Toxic deaths (Plasmodium berghei [1]): 5
Delta MST (Plasmodium berghei [26]): 3.1
Delta MST (Mus musculus [18]): 5.5
Delta MST (Mus musculus [27]): 8.3
Delta MST (Mus musculus [28]): 7.3
Toxic deaths (Mus musculus [8]): 1

CCCCCCCCCCOc1c(OC)cc(NC(C)CCCN)c2ncccc12 (centres undefined)
Delta MST (Mus musculus [21]): 9.3
Delta MST (Plasmodium berghei [26]): 0.1
Cures/no. of animals (Plasmodium cynomolgi [29]): 0
Delta MST (Mus musculus [18]): 0.1
Cures/no. of animals (Plasmodium cynomolgi [25]): 1
Delta MST (Mus musculus [27]): 5.7
Cures (Mus musculus [17]): 2
Delta MST (Mus musculus [28]): 2.9

CCCC(CC)Oc1c(OC)cc(NC(C)CCCN)c2ncc(C)cc12 (centres undefined)
Toxic deaths (Plasmodium berghei [1]): 5
Delta MST (Plasmodium berghei [26]): 5.3
Cures/no. of animals (Plasmodium cynomolgi [29]): 0
Toxic deaths (Mus musculus [2]): 4
Cures/no. of animals (Plasmodium cynomolgi [24]): 0
Cures (Plasmodium berghei [4]): 1
Cures (Mus musculus [5]): 1
Toxic deaths (Mus musculus [8]): 5

COc1cc(NC(C)CCCN)c2nccc(C)c2c1OCCCCOc1ccccc1 (centres undefined)
Toxic deaths (Plasmodium berghei [1]): 5
Toxic deaths (Mus musculus [23]): 5
Cures (Mus musculus [30]): 1
Toxic deaths (Mus musculus [2]): 5
Cures/no. of animals (Plasmodium cynomolgi [9]): 0
Delta MST (Mus musculus [3]): 10.2
Cures (Plasmodium berghei [4]): 5
Delta MST (Mus musculus [14]): 8
Cures (Mus musculus [7]): 5
Toxic deaths (Mus musculus [8]): 5

CCCCCCCCOc1c(OC)cc(NC(C)CCCN)c2ncccc12 (centres undefined)
Delta MST (Mus musculus [21]): 6.3
Toxic deaths (Plasmodium berghei [1]): 1
Delta MST (Plasmodium berghei [26]): 2.9
Cures/no. of animals (Plasmodium cynomolgi [22]): 0
Cures/no. of animals (Plasmodium cynomolgi [9]): 0
Delta MST (Mus musculus [18]): 6.7
Cures/no. of animals (Plasmodium cynomolgi [20]): 2
Delta MST (Mus musculus [27]): 12.1
Delta MST (Mus musculus [28]): 8.1

CCCCCCCCCCCCOc1c(OC)cc(NC(C)CCCN)c2nccc(C)c12 (centres undefined)
Delta MST (Plasmodium berghei [26]): 3.2
Cures/no. of animals (Plasmodium cynomolgi [29]): 0
Cures/no. of animals (Plasmodium cynomolgi [24]): 0
Cures (Mus musculus [10]): 5
Delta MST (Mus musculus [3]): 2
Delta MST (Mus musculus [18]): 6.4
Cures (Mus musculus [16]): 4
Cures (Mus musculus [17]): 5
Delta MST (Mus musculus [28]): 7.6
